# In ChEMBL document CHEMBL3808357, “Discovery of N-(3-((1-Isonicotinoylpiperidin-4-yl)oxy)-4-methylphenyl)-3-(trifluoromethyl)benzamide (CHMFL-KIT-110) as a Selective, Potent, and Orally Available Type II c-KIT Kinase Inhibitor for Gastrointestinal Stromal Tumors (GISTs)” (J Med Chem, 2016):
# The source made the active and inactive calls. The calls are words filed in the database; no cut-off is given here.
# Legend:
# [1] = target: Mast/stem cell growth factor receptor Kit (Homo sapiens) (UniProt P10721); assay: Inhibition of cKIT in human GISTT1 cells assessed as suppression of ERK phosphorylation at T202/Y204 up to 10 uM after 2 hrs by Western blot analysis; format: cell-based
# Chain of Mast/stem cell growth factor receptor Kit (Homo sapiens) (P10721 whole entry): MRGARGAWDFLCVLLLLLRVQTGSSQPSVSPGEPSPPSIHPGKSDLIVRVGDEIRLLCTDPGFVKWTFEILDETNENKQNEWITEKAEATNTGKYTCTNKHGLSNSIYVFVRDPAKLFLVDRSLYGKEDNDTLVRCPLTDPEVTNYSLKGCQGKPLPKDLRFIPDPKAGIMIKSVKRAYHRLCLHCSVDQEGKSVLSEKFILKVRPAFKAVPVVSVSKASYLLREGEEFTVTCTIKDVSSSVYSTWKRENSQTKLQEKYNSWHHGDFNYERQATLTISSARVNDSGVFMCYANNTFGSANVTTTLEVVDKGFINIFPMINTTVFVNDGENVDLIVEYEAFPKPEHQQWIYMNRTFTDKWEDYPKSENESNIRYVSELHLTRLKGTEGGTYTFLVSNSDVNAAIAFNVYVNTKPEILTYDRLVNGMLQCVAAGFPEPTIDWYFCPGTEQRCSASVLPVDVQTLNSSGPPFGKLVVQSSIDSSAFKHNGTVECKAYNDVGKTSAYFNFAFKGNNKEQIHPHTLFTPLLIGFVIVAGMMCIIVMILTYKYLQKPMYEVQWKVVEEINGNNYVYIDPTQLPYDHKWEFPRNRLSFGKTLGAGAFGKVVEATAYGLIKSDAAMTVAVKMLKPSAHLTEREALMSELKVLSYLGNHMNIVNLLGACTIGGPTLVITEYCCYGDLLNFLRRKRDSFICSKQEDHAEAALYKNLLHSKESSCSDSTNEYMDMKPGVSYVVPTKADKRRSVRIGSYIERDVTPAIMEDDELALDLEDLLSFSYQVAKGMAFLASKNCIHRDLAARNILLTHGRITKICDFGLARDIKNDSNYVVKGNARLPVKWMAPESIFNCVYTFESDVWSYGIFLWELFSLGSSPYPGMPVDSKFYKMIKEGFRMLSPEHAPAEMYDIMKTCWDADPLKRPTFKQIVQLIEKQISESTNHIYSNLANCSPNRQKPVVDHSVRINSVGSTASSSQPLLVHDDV
# [2] = target: Mast/stem cell growth factor receptor Kit (Homo sapiens) (UniProt P10721); assay: Inhibition of cKIT in human GISTT1 cells assessed as suppression of S6K phosphorylation at T389 up to 10 uM after 2 hrs by Western blot analysis; format: cell-based
# [3] = target: Mast/stem cell growth factor receptor Kit (Homo sapiens) (UniProt P10721); assay: Inhibition of cKIT in human GIST882 cells assessed as suppression of S6K phosphorylation at T389 up to 10 uM after 2 hrs by Western blot analysis; format: cell-based
# [4] = target: Mast/stem cell growth factor receptor Kit (Homo sapiens) (UniProt P10721); assay: Inhibition of cKIT autophosphorylation at Y703 in human GIST48B cells up to 10 uM after 2 hrs by Western blot analysis; format: cell-based
# [5] = target: Mast/stem cell growth factor receptor Kit (Homo sapiens) (UniProt P10721); assay: Inhibition of cKIT autophosphorylation at Y823 in human GIST48B cells up to 10 uM after 2 hrs by Western blot analysis; format: cell-based
# [6] = target: Platelet-derived growth factor receptor alpha (Homo sapiens) (UniProt P16234); assay: Inhibition of PDGFRalpha phosphorylation at Y849 in human GIST882 cells up to 10 uM after 2 hrs by Western blot analysis; format: cell-based
# Chain of Platelet-derived growth factor receptor alpha (Homo sapiens) (P16234 whole entry): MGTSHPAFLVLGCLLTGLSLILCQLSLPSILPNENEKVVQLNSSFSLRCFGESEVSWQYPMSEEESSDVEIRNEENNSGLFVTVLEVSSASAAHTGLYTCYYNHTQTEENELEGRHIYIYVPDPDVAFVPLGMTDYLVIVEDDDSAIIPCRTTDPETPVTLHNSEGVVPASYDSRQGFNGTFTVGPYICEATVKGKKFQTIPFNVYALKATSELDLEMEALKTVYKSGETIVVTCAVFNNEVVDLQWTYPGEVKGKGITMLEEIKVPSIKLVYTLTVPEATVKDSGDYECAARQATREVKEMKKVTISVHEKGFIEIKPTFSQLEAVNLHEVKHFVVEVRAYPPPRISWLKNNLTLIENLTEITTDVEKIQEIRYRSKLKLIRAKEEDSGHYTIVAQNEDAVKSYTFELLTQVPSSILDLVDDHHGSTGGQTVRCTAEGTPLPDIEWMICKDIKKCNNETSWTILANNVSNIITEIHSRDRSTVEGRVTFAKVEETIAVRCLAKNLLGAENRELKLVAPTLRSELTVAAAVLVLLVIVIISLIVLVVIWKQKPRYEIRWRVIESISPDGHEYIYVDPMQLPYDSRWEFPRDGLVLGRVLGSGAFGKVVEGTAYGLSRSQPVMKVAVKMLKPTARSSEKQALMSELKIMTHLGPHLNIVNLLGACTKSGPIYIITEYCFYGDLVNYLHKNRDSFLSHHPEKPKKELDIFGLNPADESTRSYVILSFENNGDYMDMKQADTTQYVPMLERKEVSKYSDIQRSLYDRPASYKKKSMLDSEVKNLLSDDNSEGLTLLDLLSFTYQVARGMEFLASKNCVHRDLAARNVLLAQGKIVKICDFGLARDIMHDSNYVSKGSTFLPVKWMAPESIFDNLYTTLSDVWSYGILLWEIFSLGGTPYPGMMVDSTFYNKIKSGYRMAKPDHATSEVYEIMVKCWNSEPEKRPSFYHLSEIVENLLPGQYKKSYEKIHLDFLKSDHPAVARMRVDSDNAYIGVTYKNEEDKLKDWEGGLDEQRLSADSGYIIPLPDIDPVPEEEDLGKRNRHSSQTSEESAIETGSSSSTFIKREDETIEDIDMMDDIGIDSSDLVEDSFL
# How it was run: (§1)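 Cells were washed in cold PBS, lysed in RIPA and immunoblotted for phospho and total proteins, including pPDGFRα Y849/PDGFRβ Y857 and β-actin.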
# [7] = test system: GIST882; assay: Induction of apoptosis in human GIST882 cells assessed as PARP cleavage up to 3 uM after 72 hrs by Western blot analysis; format: functional, cell-based
# [8] = test system: GIST48B; assay: Induction of apoptosis in human GIST48B cells assessed as PARP cleavage up to 3 uM after 72 hrs by Western blot analysis; format: functional, cell-based
# [9] = Cell cycle arrest in human GISTT1 cells at 0.3 to 3 uM after 24 hrs by propidium iodide/RNase staining based flow cytometric analysis; format: functional
# How it was run: (§2)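 Cells were then fixed in 70% cold ethanol at −20 °C overnight, stained with PI/RNase buffer and analysed by flow cytometry.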
# [10] = Cell cycle arrest in human GIST882 cells at 0.3 to 3 uM after 48 hrs by propidium iodide/RNase staining based flow cytometric analysis; format: functional; how it was run: as §2
# [11] = MRT(0 to t) in Sprague-Dawley rat plasma at 1 mg/kg, iv; format: ADME, organism-based
# How it was run: (§3)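 Male Sprague–Dawley rats, 8 weeks old, six in total, fasted overnight; compound dissolved in 5% DMSO/40% PEG400/55% saline (1 mg/mL dosing solution), given iv or orally. About 0.2 mL jugular blood taken with heparin at 1 min–8 h (iv) or 5 min–24 h (oral); plasma separated at 2–8 °C and stored at −80 °C before analysis.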
# [12] = MRT(0 to t) in Sprague-Dawley rat plasma at 10 mg/kg, po; format: ADME, organism-based; how it was run: as §3
# [13] = Half life in Sprague-Dawley rat plasma at 10 mg/kg, po; format: ADME, organism-based
# How it was run: (§4)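 Male Sprague-Dawley rats, 8 weeks old, fasted overnight, dosed iv or orally. Formulation was 5% DMSO/40% PEG400/55% saline at 1 mg/mL. Blood (~0.2 mL) was drawn from the jugular vein into heparin. Sampling: iv at 1 min to 8 h; oral at 5 min to 24 h. Plasma was separated by centrifugation at 2−8 °C and stored at −80 °C.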
# [14] = Apparent volume of distribution in Sprague-Dawley rat plasma at 1 mg/kg, iv; format: ADME, organism-based; conditions: read-out: Vz; how it was run: as §4
# [15] = test system: Rattus norvegicus; assay: Apparent volume of distribution in Sprague-Dawley rat plasma at 10 mg/kg, po; format: ADME, organism-based; conditions: in vivo; how it was run: as §4
# [16] = Apparent clearance in Sprague-Dawley rat plasma at 1 mg/kg, iv; format: ADME, organism-based; conditions: read-out: CL(app) (converted); how it was run: as §4
# [17] = Cmax in Sprague-Dawley rat plasma at 1 mg/kg, iv; format: ADME, organism-based; design: dose 1 mg/kg, route intravenous; how it was run: as §4
# [18] = test system: Mus musculus; assay: Toxicity in nu/nu mouse xenografted with human GISTT1 cells assessed as body weight change at 25 to 100 mg/kg/day administered through oral gavage after 21 days; format: organism-based; conditions: in vivo, 504 h
# How it was run: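 Female nu/nu mice, 6 weeks old, injected subcutaneously in the right flank with 5 million GIST-T1 cells in PBS/Matrigel 1:1. At tumor volume 100–200 mm³, randomized to groups of six; daily oral gavage of 25, 50 or 100 mg/kg/d or vehicle (0.5% methylcellulose/0.4% Tween80 in water). Body weight measured daily, normalized to initial weight; mean ± SEM.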
# [19] = Antitumor activity against human GISTT1 cells xenografted in nu/nu mouse assessed as tumor growth inhibition at 50 mg/kg/day administered through oral gavage after 21 days; format: functional; conditions: 504 h, read-out: TGI
# How it was run: (§5)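 Female nu/nu mice, 6 weeks old, received 5 × 10⁶ GIST-T1 cells in PBS/Matrigel (1:1) subcutaneously in the right flank. At 100−200 mm³, six mice per group were dosed daily by oral gavage at 25, 50 or 100 mg/kg/d in 0.5% methylcellulose/0.4% Tween80, or vehicle. Tumor volume was taken as (W²×L)/2, with body weight and tumor measured daily. Tumors were stained for Ki67 (IHC, 1:50 antibody) and by TUNEL.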
# [20] = test system: GISTT1; assay: Induction of apoptosis in human GISTT1 cells xenografted in nu/nu mouse at 25 to 100 mg/kg/day administered through oral gavage after 21 days by tunel assay; format: functional, organism-based; how it was run: as §5
# [21] = Antiproliferative activity against mouse BAF3 cells; format: cell-based
# [22] = test system: Mast/stem cell growth factor receptor Kit (Homo sapiens), P10721 [N822K]; assay: Inhibition of Tel-fused cKIT N822K mutant (unknown origin) transfected in mouse BAF3 cells assessed as decrease in cell proliferation after 72 hrs by celltiter-glo/CCK8 assay; format: cell-based
# Chain of Mast/stem cell growth factor receptor Kit (Homo sapiens), P10721 [N822K] (P10721 whole entry N822K, the tested form may be a part): as the sequence (P10721 whole entry) above, with N822K counted along it
# [23] = test system: MV4-11; assay: Antiproliferative activity against FLT3-ITD dependent human MV4-11 cells assessed as reduction in cell viability after 72 hrs by celltiter-glo/CCK8 assay; format: functional; conditions: MV4-11, 72 h
# How it was run: (§6)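 Cells were seeded at 1 to 3 × 10⁴ cells/mL with serial compound concentrations and incubated 72 h at 37 °C, 5% CO₂. Viability was read by CellTiter-Glo luminescence or CCK-8 absorbance (450/655 nm). GI50 values are from triplicate testing. GIST-T1 and CHO were grown in DMEM/10% FBS; GIST-882, GIST-48B and MV4-11 in IMDM/10% FBS; other lines in RPMI 1640/10% FBS.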
# [24] = Antiproliferative activity against BCR-ABL dependent human KU812 cells assessed as reduction in cell viability after 72 hrs by celltiter-glo/CCK8 assay; format: functional; conditions: KU812, 72 h; how it was run: as §6
# [25] = Antiproliferative activity against human Rec1 cells assessed as reduction in cell viability after 72 hrs by celltiter-glo/CCK8 assay; format: functional; conditions: Rec1, 72 h; how it was run: as §6
# [26] = Antiproliferative activity against CHO cells assessed as reduction in cell viability after 72 hrs by celltiter-glo/CCK8 assay; format: cell-based, Cricetulus griseus; conditions: chinese hamster; how it was run: as §6
# [27] = target: Mast/stem cell growth factor receptor Kit (Homo sapiens) (UniProt P10721); assay: Inhibition of cKIT autophosphorylation at Y719 in human GISTT1 cells up to 10 uM after 2 hrs by Western blot analysis; format: cell-based
# [28] = target: Mast/stem cell growth factor receptor Kit (Homo sapiens) (UniProt P10721); assay: Inhibition in cKIT autophosphorylation at Y703 in human GISTT1 cells up to 10 uM after 2 hrs by Western blot analysis; format: cell-based; how it was run: as §1
structure (smiles),measurement,setting,value
Cc1ccc(NC(=O)c2cccc(C(F)(F)F)c2)cc1OC1CCN(C(=O)c2ccncc2)CC1,inhibition,[1],Active
same,inhibition,[2],Active
same,inhibition,[3],Active
same,inhibition,[4],Active
same,inhibition,[5],inactive
same,inhibition,[6],Active
same,Activity,[7],Active
same,Activity,[8],inactive
same,Activity,[9],Active
same,Activity,[10],Active
same,MRT last,[11],0.484 h
same,MRT last,[12],4.8 h
same,half-life,[13],4.11 h
same,Vd,[14],3.22 L/kg
same,Vz,[15],76.407 L/kg
same,clearance,[16],83.1 mL/min/kg
same,Cmax,[17],511 ng/mL
same,Activity,[18],Non-toxic
same,inhibition in vivo at 50 mg/kg/day,[19],35%
same,Activity,[20],Active
same,GI50,[21],> 10 µM
same,GI50,[22],1.06 µM
same,GI50,[23],> 10 µM
same,GI50,[24],6.71 µM
same,GI50,[25],> 10 µM
same,GI50 at 72 h,[26],> 10 µM
same,inhibition,[27],Active
same,inhibition,[28],Active
